Test results from ChEMBL document CHEMBL5625173, “Antimycobacterial pyridine carboxamides: From design to in vivo activity” (Eur J Med Chem, 2023).
Values after ≈ are worked out from the molar mass of the structure shown. Active and inactive are the calls of the source. The rule behind the calls is not given here.

Key:
[1] = Selectivity index, ratio of IC50 for cytotoxicity against human HepG2 cells to MIC for antimycobacterial activity against Mycobacterium tuberculosis H37Rv; type: toxicity, cell-based; details: read-out: Selectivity Index
[2] = tested on: Mycobacterium tuberculosis; assay: Antimycobacterial activity against Mycobacterium tuberculosis H37Rv at 40 times MIC measured after 15 days in presence of methionine by alamar blue staining based microplate analysis; type: functional, organism-based; details: time 15.0 day
[3] = tested on: Mycobacterium avium; assay: Antimycobacterial activity against Mycobacterium avium by alamar blue staining based microplate analysis; type: functional
Method in brief: (§1)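 Microplate Alamar Blue assay. MIC values read at pH 6.6 (neutral). One acidic-pH test at pH 5.6 is footnoted separately.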

[4] = tested on: Mycobacterium tuberculosis; assay: Antimycobacterial activity against Mycobacterium tuberculosis H37Rv by alamar blue staining based microplate analysis; type: functional; method in brief: as §1
[5] = Cytotoxicity against human HepG2 cells assessed as inhibition of cell viability; type: toxicity, cell-based
[6] = tested on: Mycolicibacterium smegmatis; assay: Antimycobacterial activity against Mycobacterium smegmatis by alamar blue staining based microplate analysis; type: functional
Method in brief: (§2)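 Microplate Alamar Blue assay, one of six mycobacterial strains tested (Mtb H37Rv, Mtb H37Ra, M. kansasii, M. avium, M. smegmatis, M. aurum); value reported as MIC.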

[7] = tested on: Mycolicibacterium aurum; assay: Antimycobacterial activity against Mycobacterium aurum by alamar blue staining based microplate analysis; type: functional; method in brief: as §2
[8] = tested on: Mycobacterium tuberculosis; assay: Antimycobacterial activity against Mycobacterium tuberculosis H37Ra by alamar blue staining based microplate analysis; type: functional; method in brief: as §1
[9] = tested on: Mycobacterium tuberculosis; assay: Antimycobacterial activity against Mycobacterium tuberculosis IZAK by alamar blue staining based microplate analysis; type: functional
[10] = tested on: Mycobacterium tuberculosis; assay: Antimycobacterial activity against Mycobacterium tuberculosis MAT1 by alamar blue staining based microplate analysis; type: functional
[11] = Drug metabolism in human liver microsomes assessed as M2 metabolite formation at 90 uM incubated for 3 hrs; type: ADME, Microsome
Method in brief: (§3)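 Phase I metabolite identification: ammonium salt of the compound (for solubility) or its lactone, 90 μM, incubated with human liver microsomes for 3 h; metabolites detected by HPLC-MS, positive ion mode, by m/z.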

[12] = Drug metabolism in human liver microsomes assessed as M1 metabolite formation at 90 uM incubated for 3 hrs; type: ADME, Microsome; method in brief: as §3
[13] = Metabolic stability in human liver microsomes assessed as half life at 3 uM incubated for 45 mins by HPLC-MS analysis; type: ADME, Microsome
Method in brief: (§4)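 Ammonium salt or lactone, 3 μM, incubated with human liver microsomes at physiological pH; reactions stopped at 0, 5, 15, 30 and 45 min and analysed by HPLC-MS; k, t1/2 and intrinsic clearance calculated from the HPLC-MS records.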

[14] = Drug metabolism in human liver microsomes assessed as M3 metabolite formation at 90 uM incubated for 3 hrs; type: ADME, Microsome; method in brief: as §3
[15] = Metabolic stability in human liver microsomes assessed as intrinsic clearance at 3 uM incubated for 45 mins by HPLC analysis; type: ADME, Microsome; details: read-out: CLH; method in brief: as §4
[16] = tested on: Mycobacterium kansasii; assay: Antimycobacterial activity against Mycobacterium kansasii by alamar blue staining based microplate analysis; type: functional; method in brief: as §2
[17] = tested on: Mycobacterium tuberculosis; assay: Antimycobacterial activity against Mycobacterium tuberculosis H37Rv assessed as decreased synthesis of tri-acylglyerols at 1.5 to 6 ug/ml incubated for 24 hrs in presence of 14C acetate by TLC analysis; type: functional, organism-based; details: dose 1.5-6 µg/ml
Method in brief: (§5)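 Mtb H37Rv cultures exposed to 0, 1.5, 3 or 6 μg/ml compound or its sodium salt for 24 h. 14C acetate then added and cells grown a further 24 h. Lipids and mycolic acids extracted; fatty acids derivatized to methyl esters. Separated by TLC on standard or AgNO3-impregnated plates in Solvent IV and visualized by autoradiography.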

[18] = tested on: Mycobacterium tuberculosis; assay: Antimycobacterial activity against Mycobacterium tuberculosis H37Rv infected in mouse assessed as reduction in colony formation in lungs at 50 mg/kg administered for 28 days; type: functional, organism-based; details: time 28.0 day
Method in brief: (§6)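 Mice infected intranasally with Mtb H37Rv; infection allowed to develop four weeks. Then dosed for 28 days with sodium salt forms as water solution by gastric tube. Lung and spleen CFU determined and compared with untreated control group.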

[19] = tested on: Mycobacterium tuberculosis; assay: Antimycobacterial activity against Mycobacterium tuberculosis H37Rv assessed as change in trehalose dimycolates production at 1.5 to 6 ug/ml incubated for 24 hrs in presence of 14C acetate by TLC analysis; type: functional, organism-based; details: dose 1.5-6 µg/ml; method in brief: as §5
[20] = tested on: Mycobacterium tuberculosis; assay: Antimycobacterial activity against Mycobacterium tuberculosis H37Rv infected in mouse assessed as reduction in colony formation in spleen at 50 mg/kg administered for 28 days; type: functional, organism-based; details: time 28.0 day; method in brief: as §6
[21] = tested on: Mycobacterium tuberculosis; assay: Antimycobacterial activity against Mycobacterium tuberculosis H37Rv assessed as change in trehalose monomycolates production at 1.5 to 6 ug/ml incubated for 24 hrs in presence of 14C acetate by TLC analysis; type: functional, organism-based; details: dose 1.5-6 µg/ml; method in brief: as §5
[22] = tested on: Mycobacterium tuberculosis; assay: Antimycobacterial activity against Mycobacterium tuberculosis H37Rv at 1 times MIC measured after 15 days in presence of methionine by alamar blue staining based microplate analysis; type: functional, organism-based; details: time 15.0 day
[23] = tested on: Mycobacterium tuberculosis; assay: Antimycobacterial activity against Mycobacterium tuberculosis H37Rv assessed as decreased synthesis of cyclopropyl-mycolic acid at 1.5 to 6 ug/ml incubated for 24 hrs in presence of 14C acetate by TLC analysis; type: functional, organism-based; details: dose 1.5-6 µg/ml; method in brief: as §5
[24] = tested on: Mycobacterium tuberculosis; assay: Antimycobacterial activity against Mycobacterium tuberculosis H37Rv assessed as change in phospholipid production at 1.5 to 6 ug/ml incubated for 24 hrs in presence of 14C acetate by TLC analysis; type: functional, organism-based; details: dose 1.5-6 µg/ml; method in brief: as §5
[25] = tested on: Mycobacterium tuberculosis; assay: Antimycobacterial activity against Mycobacterium tuberculosis H37Rv assessed as decreased synthesis of methoxy-mycolic acid at 1.5 to 6 ug/ml incubated for 24 hrs in presence of 14C acetate by TLC analysis; type: functional, organism-based; details: dose 1.5-6 µg/ml; method in brief: as §5

In the case of Nc1ccc(C(=O)O)c(O)c1 [AMINOSALICYLIC ACID], the selectivity ratio [1] is reported as 62.1, the Activity [2] is reported as “inactive” and the MIC [3] is reported as 3.13 mg/L (≈ 20.4 µM). The MIC [4] was 3.13 mg/L (≈ 20.4 µM), the IC50 [5] was > 1270 µM and the MIC [6] was 500 mg/L (≈ 3270 µM). It also gave an MIC [7] of 250 mg/L (≈ 1630 µM) and an MIC [8] of 0.25 mg/L (≈ 1.63 µM).
With O=C(Nc1ccc2c(c1)OCOC2=O)c1ccc2ccccc2n1 the MIC [9] was 50 mg/L (≈ 156 µM), the MIC [10] was 50 mg/L (≈ 156 µM) and the selectivity ratio [1] was > 5.1. The Drug metabolism [11] was “Metabolite_Detected”, the MIC [3] was > 100 mg/L and the Drug metabolism [12] was “Metabolite_Detected”. The half-life at 3 µM [13] was 11 min, the Drug metabolism [14] was “Metabolite_Detected” and the microsomal CLint at 3 µM [15] was 122 µL/min/mg. The MIC [4] was 1.56 mg/L (≈ 4.87 µM), the IC50 [5] was > 25 µM and the MIC [6] was ≥ 250 mg/L. For the same compound, the MIC [16] was > 100 mg/L, the MIC [7] was ≥ 250 mg/L and the MIC [8] was 1.98 mg/L (≈ 6.18 µM).
With O=C(Nc1ccc(C(=O)O)c(O)c1)c1ccc2ccccc2n1 the Activity [17] was “Active”, the Activity [18] was “inactive” and the Activity [19] was “inactive”. For the same compound, the Activity [20] was “Active”, the Activity [21] was “inactive” and the Activity [22] was “inactive”. The Activity [23] was “Active”, the Activity [24] was “inactive” and the Activity [25] was “Active”.
